Measurements: ChEMBL document CHEMBL5357045, “Development of pharmacophore models for AcrB protein and the identification of potential adjuvant candidates for overcoming efflux-mediated colistin resistance” (2024)
≈ marks a conversion by molar mass, not a printed value. Calls of active or inactive are those of the source.

Experiments:
[1] = system: Escherichia coli; assay: Antibacterial activity against Escherichia coli; assay type: functional
[2] = system: Escherichia coli; assay: Antibacterial activity against Escherichia coli BW25113; assay type: functional
[3] = system: Klebsiella pneumoniae; assay: Antibacterial activity against Klebsiella pneumoniae UK48 incubated for 16 to 18 hrs by broth microdilution method; assay type: functional; conditions: time 16-18 hrs
Outline: (§1)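 CLSI broth microdilution in cation-adjusted Mueller–Hinton broth, inoculum 5×10^5 CFU mL−1. Ranges tested: colistin 1024–2 μg mL−1, CCCP 80–1 μg mL−1, argatroban 1024–2 μg mL−1. Incubation is 37 °C for 16–18 h. Growth is visualized with triphenyl tetrazolium chloride, and the MIC is interpreted by CLSI breakpoint criteria.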

[4] = system: Morganella morganii; assay: Antibacterial activity against Morganella morganii UM869 incubated for 16 to 18 hrs by broth microdilution method; assay type: functional; conditions: time 16-18 hrs; outline: as §1
[5] = system: Morganella morganii; assay: Antibacterial activity against Morganella morganii UM573 incubated for 16 to 18 hrs by broth microdilution method; assay type: functional; conditions: time 16-18 hrs; outline: as §1
[6] = system: Klebsiella pneumoniae; assay: Antibacterial activity against Klebsiella pneumoniae UK48 assessed as efflux pump inhibition by measuring mean fluorescence intensity incubated for 30 mins by EtBr staining based assay; assay type: functional, organism-based
Outline: (§2)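 Isolates grown in LB broth and adjusted to 0.5 McFarland. Cultures with no drug, CCCP or test agent (fraction of each agent's MIC per isolate) were shaken 30 min at 37 °C, then swabbed cartwheel-style onto TSA plates containing EtBr 2.5 mg L⁻¹ and incubated 18 h at 37 °C. Swab fluorescence was imaged and mean intensity compared by Student's t-test. K. pneumoniae ATCC13882 and SDL79 served as controls.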

[7] = system: Morganella morganii; assay: Antibacterial activity against Morganella morganii UM573 assessed as efflux pump inhibition by measuring mean fluorescence intensity incubated for 30 mins by EtBr staining based assay; assay type: functional, organism-based; outline: as §2
[8] = system: Morganella morganii; assay: Antibacterial activity against Morganella morganii UM869 assessed as efflux pump inhibition by measuring mean fluorescence intensity incubated for 30 mins by EtBr staining based assay; assay type: functional, organism-based; outline: as §2
[9] = system: Klebsiella pneumoniae; assay: Bacteriostatic activity against Klebsiella pneumoniae UK48 incubated for 24 hrs by time-kill assay; assay type: functional, organism-based
Outline: (§3)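 Log-phase cultures (~5×10^6 CFU mL−1) in cation-adjusted Mueller–Hinton broth at 37 °C are given drugs alone or combined at ¼ MIC; untreated growth is the control. At 0, 4, 8, 12 and 24 h, samples are diluted […] in 0.7% NaCl, 100 µL is plated on Mueller–Hinton agar overnight at 37 °C, and colonies are counted. Three repeats, mean reported.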

[10] = system: Morganella morganii; assay: Bacteriostatic activity against Morganella morganii UM869 incubated for 24 hrs by time-kill assay; assay type: functional, organism-based; outline: as §3
[11] = system: Morganella morganii; assay: Bacteriostatic activity against Morganella morganii UM573 incubated for 24 hrs by time-kill assay; assay type: functional, organism-based; outline: as §3
[12] = system: Escherichia coli; assay: Antibacterial activity against Escherichia coli ATCC 35218; assay type: functional
[13] = system: Escherichia coli; assay: Antibacterial activity against Escherichia coli by broth dilution method; assay type: functional
[14] = system: Escherichia coli; assay: Antibacterial activity against Escherichia coli AG100A; assay type: functional
[15] = system: Escherichia coli; assay: Antibacterial activity against Escherichia coli APEC_O2; assay type: functional
[16] = system: Klebsiella pneumoniae; assay: Synergistic antibacterial activity against Klebsiella pneumoniae UK48 in presence of colistin by checkerboard assay; assay type: functional
Outline: (§4)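 Checkerboard run in triplicate in cation-supplemented Mueller–Hinton broth. Colistin 512 to 1 µg mL−1 is crossed with argatroban 256 to 2 µg mL−1. Inoculum is ~5–6×10^5 CFU mL−1, incubated 37 °C for 24 h. ΣFIC = C_A/MIC_A + C_B/MIC_B, where C is each drug's concentration in combination at the MIC well.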

[17] = system: Morganella morganii; assay: Synergistic antibacterial activity against Morganella morganii UM869 in presence of colistin by checkerboard assay; assay type: functional; outline: as §4
[18] = system: Morganella morganii; assay: Synergistic antibacterial activity against Morganella morganii UM573 in presence of colistin by checkerboard assay; assay type: functional; outline: as §4

**Q.** How did the MIC [1] turn out when Cc1onc(-c2ccccc2)c1C(=O)N[C@@H]1C(=O)N2[C@@H]1SC(C)(C)[C@@H]2C(=O)O [OXACILLIN] was run?
**A.** 1020 µg/mL (≈ 2550 µM)

**Q.** For CC(C)=CC[C@@H](O)C1=CC(=O)c2c(O)ccc(O)c2C1=O [SHIKONIN], which MIC [2] is on record?
**A.** 256 µg/mL (≈ 888 µM)

**Q.** CC[n+]1c(-c2ccccc2)c2cc(N)ccc2c2ccc(N)cc21 [HOMIDIUM] was tested. Which MIC [1] did it give?
**A.** 512 µg/mL

**Q.** With N#CC(C#N)=NNc1cccc(Cl)c1 [CARBONYL CYANIDE M-CHLOROPHENYLHYDRAZONE] as the compound, how does the MIC [3] read?
**A.** 5 µg/mL (≈ 24.4 µM)

**Q.** And the MIC [4]?
**A.** 20 µg/mL (≈ 97.7 µM)

**Q.** And the MIC [5]?
**A.** 20 µg/mL (≈ 97.7 µM)

**Q.** What about the Activity [6] of the same compound?
**A.** Active

**Q.** What about the Activity [7] of the same compound?
**A.** Active

**Q.** And the Activity [8]?
**A.** Active

**Q.** And the Activity [9]?
**A.** Active

**Q.** What about the Activity [10] of the same compound?
**A.** Active

**Q.** And the Activity [11]?
**A.** Active

**Q.** For O=C(Cc1cccs1)N[C@@H]1C(=O)N2C(C(=O)O)=C(/C=C/c3ccc([N+](=O)[O-])cc3[N+](=O)[O-])CS[C@H]12 [NITROCEFIN], which MIC [1] is on record?
**A.** 1.9 µg/mL (≈ 3.68 µM)

**Q.** C[C@H]1[C@@H](O)O[C@@H]2O[C@@]3(C)CC[C@H]4[C@H](C)CC[C@@H]1[C@@]24OO3 [ARTENIMOL] was tested. Which MIC [12] did it give?
**A.** 1020 µg/mL (≈ 3600 µM)

**Q.** O=C(Nc1ccccc1)c1ccccc1C(=O)Nc1ccccc1 was tested. Which MIC [13] did it give?
**A.** 64 µg/mL (≈ 202 µM)

**Q.** O=c1c(-c2ccc(O)cc2)coc2cc(O)ccc12 [DAIDZEIN] was tested. Which MIC [1] did it give?
**A.** 16 µg/mL (≈ 62.9 µM)

**Q.** With O=c1[nH]c2ccccc2n1C1CCN(CCCC(c2ccc(F)cc2)c2ccc(F)cc2)CC1 [PIMOZIDE] as the compound, how does the MIC [1] read?
**A.** 92.3 µg/mL (≈ 200 µM)

**Q.** CC(C)=CCC/C(C)=C/CO [GERANIOL] was tested. Which MIC [14] did it give?
**A.** 64 µg/mL (≈ 415 µM)

**Q.** CC[C@H]1OC(=O)[C@H](C)[C@@H](O[C@H]2C[C@@](C)(OC)[C@@H](O)[C@H](C)O2)[C@H](C)[C@@H](O[C@@H]2O[C@H](C)C[C@H](N(C)C)[C@H]2O)[C@](C)(O)C[C@@H](C)C(=O)[C@H](C)[C@@H](O)[C@]1(C)O [ERYTHROMYCIN] was tested. Which MIC [1] did it give?
**A.** 367 µg/mL (≈ 500 µM)

**Q.** Which MIC [2] does the source give for O=c1c2cc(O)c(O)cc2oc2cc(O)c([C@@H]3O[C@H](CO)[C@@H](O)[C@H](O)[C@H]3O)c(O)c12 [MANGIFERIN] here?
**A.** 512 µg/mL (≈ 1210 µM)

**Q.** For CN(C)CCC=C1c2ccccc2CCc2ccccc21 [AMITRIPTYLINE], which MIC [2] is on record?
**A.** 444 µg/mL (≈ 1600 µM)

**Q.** Which MIC [2] does the source give for CC(Cc1ccc(O)c(O)c1)C(C)Cc1ccc(O)c(O)c1 (centres undefined) [NORDIHYDROGUAIARETIC ACID] here?
**A.** 512 µg/mL (≈ 1690 µM)

**Q.** How did the MIC [15] turn out when CN[C@H]1CC[C@@H](c2ccc(Cl)c(Cl)c2)c2ccccc21 [SERTRALINE] was run?
**A.** 32 µg/mL (≈ 104 µM)

**Q.** Which MIC [2] does the source give for CN(C)CCCN1c2ccccc2Sc2ccc(Cl)cc21 [CHLORPROMAZINE] here?
**A.** 256 µg/mL (≈ 803 µM)

**Q.** CC1(C)Cc2c(C#N)c(SCCc3ccccc3)nc(N3CCOCC3)c2CO1 was tested. Which MIC [1] did it give?
**A.** 4.05 µg/mL (≈ 9.89 µM)

**Q.** Which MIC [2] does the source give for O=c1c(O)c(-c2ccc(O)c(O)c2)oc2cc(O)cc(O)c12 [QUERCETIN] here?
**A.** 1020 µg/mL (≈ 3390 µM)

**Q.** CC(=O)NC[C@H]1CN(c2ccc(N3CCOCC3)c(F)c2)C(=O)O1 [LINEZOLID] was tested. Which MIC [1] did it give?
**A.** 512 µg/mL (≈ 1520 µM)

**Q.** Which MIC [2] does the source give for CC1=CC(=O)c2c(O)cccc2C1=O [PLUMBAGIN] here?
**A.** 128 µg/mL (≈ 680 µM)

**Q.** C[C@H]1[C@H](C)CC[C@]2(C(=O)O)CC[C@]3(C)C(=CC[C@@H]4[C@@]5(C)CC[C@H](O)C(C)(C)[C@@H]5CC[C@]43C)[C@H]12 [URSOLIC ACID] was tested. Which MIC [1] did it give?
**A.** 50 µg/mL (≈ 109 µM)

**Q.** How did the MIC [3] turn out when C[C@@H]1CNc2c(cccc2S(=O)(=O)N[C@@H](CCCNC(=N)N)C(=O)N2CC[C@@H](C)C[C@@H]2C(=O)O)C1 was run?
**A.** ≥ 512 µg/mL

**Q.** And the MIC [4]?
**A.** ≥ 512 µg/mL

**Q.** And the MIC [5]?
**A.** ≥ 512 µg/mL

**Q.** And the MIC [16]?
**A.** 64 µg/mL

**Q.** What about the MIC [17] of the same compound?
**A.** 128 µg/mL

**Q.** And the MIC [18]?
**A.** 128 µg/mL

**Q.** And the Activity [6]?
**A.** Active

**Q.** What about the Activity [7] of the same compound?
**A.** Active

**Q.** What about the Activity [8] of the same compound?
**A.** Active

**Q.** And the Activity [9]?
**A.** inactive

**Q.** And the Activity [10]?
**A.** inactive

**Q.** What about the Activity [11] of the same compound?
**A.** inactive

**Q.** How did the MIC [12] turn out when C[C@H]1[C@H](OC(=O)CCC(=O)O)O[C@@H]2O[C@@]3(C)CC[C@H]4[C@H](C)CC[C@@H]1[C@@]24OO3 [ARTESUNATE] was run?
**A.** 4100 µg/mL (≈ 10700 µM)

**Q.** With OC(c1cc(-c2ccc(C(F)(F)F)cc2)nc(C(F)(F)F)c1)C1CCCCN1 (centres undefined) [ENPIROLINE] as the compound, how does the MIC [13] read?
**A.** 20.2 µg/mL (≈ 50 µM)

**Q.** Which MIC [13] does the source give for Nc1ccnc2ccccc12 [QUINOLIN-4-AMINE] here?
**A.** 14.4 µg/mL (≈ 100 µM)
